Data taken from ChEMBL document CHEMBL1123747, “N-methyl derivatives of the 5-HT2 agonist 1-(4-bromo-2,5-dimethoxyphenyl)-2-aminopropane” (J Med Chem, 1987).
Activity calls are given as the source filed them. The rule behind the calls is not given here.

Assays:
Rattus norvegicus [1] = experiment: The number of animals responding per number of animals receiving the drug in the stimulus-generation studies was calculated at dose 2.2 mg/kg; format: functional
Summary of the method: (§1)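 Male Sprague-Dawley rats were trained to discriminate 0.2 mg/kg ip training drug from saline (two levers, VI 15-s, milk reward). Test doses were given ip 15 min pre-session in random order to groups of 3–6. In the 2.5-min extinction session, rats making fewer than five total responses were counted as disrupted. N is animals responding over animals dosed.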

Rattus norvegicus [2] = species on record: Rattus norvegicus; experiment: The number of animals responding per number of animals receiving the drug(3/5) in the stimulus-generation studies was calculated at dose 6.0 mg / kg; format: functional; summary of the method: as §1
Rattus norvegicus [3] = species on record: Rattus norvegicus; experiment: The number of animals responding per number of animals receiving the drug(4/6) in the stimulus-generation studies was calculated at dose 4.0 mg / kg; format: functional
Summary of the method: (§2)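 Male Sprague-Dawley rats (n = 6) were trained on a two-lever operant task for sweetened-milk reward to discriminate 0.2 mg/kg (R)-(-)-DOB-HCl ip from 1.0 mL/kg 0.9% saline, with a VI 15-s schedule and 15-min sessions. Test doses were given ip 15 min before a 2.5-min extinction session, in random order, to groups of 3-6 rats. Read-out was % drug-lever responses; fewer than five total responses counted as disrupted.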

Rattus norvegicus [4] = species on record: Rattus norvegicus; experiment: The mean responses per minute during the 2.5 min extinction session in the stimulus-generation studies was calculated at dose 4.0 mg / kg; format: functional
Summary of the method: (§3)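 Rats were trained on a two-lever drug-versus-saline discrimination (0.2 mg/kg ip training dose, VI 15-s, food reward). Challenge doses were given ip 15 min before a 2.5-min extinction test, in random order, to groups of 3–6 rats, with at least three training sessions between tests. Response rate is responses per minute over the extinction session.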

Rattus norvegicus [5] = species on record: Rattus norvegicus; experiment: The number of animals responding per number of animals receiving the drug(1/4) in the stimulus-generation studies was calculated at dose 8.5 mg / kg; format: functional; summary of the method: as §1
Rattus norvegicus [6] = species on record: Rattus norvegicus; experiment: The compound was tested for effective dose ( ED 50) against stimulus generation with rats trained to discriminate (R) (-)-DOB from saline.; format: functional
Summary of the method: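 Male Sprague-Dawley rats (n = 6) on a two-lever operant task for sweetened milk, VI 15-s schedule. Trained to discriminate 0.2 mg/kg ip training drug from 1.0 mL/kg 0.9% saline, 15 min pre-session. Test doses were given ip in random order to groups of 3–6, with 15-min pretreatment and a 2.5-min extinction session. ED50 was calculated from dose-response data.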

Rattus norvegicus [7] = species on record: Rattus norvegicus; experiment: The number of responses made on the (R)(-)-DOB appropriate level as a percent of total responses made during the 2.5 min extinction session in the stimulus-generation studies was calculated at dose 6.0 mg / kg; format: functional; summary of the method: as §2
Rattus norvegicus [8] = species on record: Rattus norvegicus; experiment: The mean responses per minute during the 2.5 min extinction session in the stimulus-generation studies was calculated at dose 2.0 mg / kg; format: functional; summary of the method: as §3
Rattus norvegicus [9] = species on record: Rattus norvegicus; experiment: The mean responses per minute during the 2.5 min extinction session in the stimulus-generation studies was calculated at dose 6.0 mg / kg; format: functional; summary of the method: as §3
Rattus norvegicus [10] = species on record: Rattus norvegicus; experiment: The number of animals responding per number of animals receiving the drug(3/5) in the stimulus-generation studies was calculated at dose 7.8 mg / kg; format: functional; summary of the method: as §1
Rattus norvegicus [11] = species on record: Rattus norvegicus; experiment: The number of responses made on the (R)(-)-DOB appropriate level, generation studies was calculated at dose 7.8 mg / kg; format: functional; summary of the method: as §2
Rattus norvegicus [12] = species on record: Rattus norvegicus; experiment: The mean responses per minute during the 2.5 min extinction session in the stimulus-generation studies was calculated at dose 7.8 mg / kg; format: functional; summary of the method: as §3
Rattus norvegicus [13] = species on record: Rattus norvegicus; experiment: The number of responses made on the (R)(-)-DOB appropriate level, generation studies was calculated at dose 2.0 mg / kg; format: functional; summary of the method: as §2
Rattus norvegicus [14] = species on record: Rattus norvegicus; experiment: The number of responses made on the (R)(-)-DOB appropriate level, generation studies was calculated at dose 4.0 mg / kg; format: functional; summary of the method: as §2
[15] = target: T1, Serotonin 2 (5-HT2) receptor (Rattus norvegicus, UniProt P30994+P08909+P14842); experiment: Affinity towards [3H]- ketanserin-labeled 5-hydroxytryptamine 2 receptor sites in rat cortical homogenates
Summary of the method: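 Label was 0.4 nM [3H]ketanserin, with 11 competitor concentrations run in triplicate and nonspecific binding defined by 1 μM cinanserin. Bound ligand was filtered onto glass fibre and counted by scintillation. IC50 came from nonlinear regression; Ki = IC50/(1+[D]/KD).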

[16] = target: T1, Serotonin 2 (5-HT2) receptor; experiment: Affinity towards [3H]- DOB -labeled 5-hydroxytryptamine 2 receptor sites in rat cortical homogenates
Rattus norvegicus [17] = species on record: Rattus norvegicus; experiment: The number of responses made on the (R)(-)-DOB appropriate level, generation studies was calculated at dose 7.5 mg / kg; format: functional; summary of the method: as §2
Rattus norvegicus [18] = species on record: Rattus norvegicus; experiment: The number of responses made on the (R)(-)-DOB appropriate level as a percent of total responses made during the 2.5 min extinction session in the stimulus-generation studies was calculated at dose 2.2 mg / kg; format: functional; summary of the method: as §2
Rattus norvegicus [19] = species on record: Rattus norvegicus; experiment: The mean responses per minute during the 2.5 min extinction session in the stimulus-generation studies was calculated at dose 2.2 mg / kg; format: functional; summary of the method: as §3
Rattus norvegicus [20] = species on record: Rattus norvegicus; experiment: The mean responses per minute during the 2.5 min extinction session in the stimulus-generation studies was calculated at dose 7.5 mg / kg; format: functional; summary of the method: as §3
Rattus norvegicus [21] = species on record: Rattus norvegicus; experiment: The number of animals responding per number of animals receiving the drug(3/4) in the stimulus-generation studies was calculated at dose 0.3 mg / kg; format: functional
Rattus norvegicus [22] = species on record: Rattus norvegicus; experiment: The number of responses made on the (R)(-)-DOB appropriate level, generation studies was calculated at dose 8.5 mg / kg; NR means not responding; format: functional, organism-based; set-up: dose 8.5 mg / kg; summary of the method: as §2
Rattus norvegicus [23] = species on record: Rattus norvegicus; experiment: The number of animals responding per number of animals receiving the drug(3/5) in the stimulus-generation studies was calculated at dose 7.5 mg / kg; format: functional; summary of the method: as §1

For `COc1cc(CC(C)N(C)C)c(OC)cc1Br` (stereo not drawn), the “No. of animals responding/animals receiving drug” value (Rattus norvegicus [1]) was 5, the “No. of animals responding/animals receiving drug” value (Rattus norvegicus [2]) was 3 and the “No. of animals responding/animals receiving drug” value (Rattus norvegicus [3]) was 4. The Response rate (Rattus norvegicus [4]) was 10.1, the “No. of animals responding/animals receiving drug” value (Rattus norvegicus [5]) was 1 and the ED50 (Rattus norvegicus [6]) was 5.36 mg/kg. It also gave a Responding (Rattus norvegicus [7]) of 38%, a Response rate (Rattus norvegicus [8]) of 14.6 and a Response rate (Rattus norvegicus [9]) of 8.1. The “No. of animals responding/animals receiving drug” value (Rattus norvegicus [10]) was 3, the Responding (Rattus norvegicus [11]) was 86% and the Response rate (Rattus norvegicus [12]) was 4.5. For the same molecule, the Responding (Rattus norvegicus [13]) was 23%, the Responding (Rattus norvegicus [14]) was 29% and the Ki [15] was 380 nM. The Ki [16] was 94 nM, the Responding (Rattus norvegicus [17]) was 64% and the Responding (Rattus norvegicus [18]) was 6%. The Response rate (Rattus norvegicus [19]) was 14.8, the Response rate (Rattus norvegicus [20]) was 6.8 and the “No. of animals responding/animals receiving drug” value (Rattus norvegicus [21]) was 3. The Responding (Rattus norvegicus [22]) was “inactive” and the “No. of animals responding/animals receiving drug” value (Rattus norvegicus [23]) was 3.
